TRPC4 potent: positive allosteric modulators of TRPC4, primary screen, cell-based, mouse TRPC4beta, HEK293 mu-opioid, Fluo-4 calcium. 0.42% of 310,000 active. Short transient receptor potential channel 4 (Mus musculus), Q9QUQ5. DAMGO EC20, Fluo-4 Ca2+ flux; active compounds read high. AID 2227, 2009. B-score at 10 µM;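 active = B-score of calcium response area above 5 SD of library B-scores, with initial fluorescence ratio within 5 SD of library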
TRPC4 inh: inhibitors of mouse TRPC4 channel, primary screen, Fluo4 calcium, HEK293 TRPC4beta/mu-opioid cells. B-score at 10 µM. 0.39% of 300,000 active. DAMGO-evoked Fluo4 calcium flux; active compounds read low;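 active = B-score over 3 SD under the library average, no early fluorescence shift, positive overall ratio signal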
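Assay system – HEK293 line stably carrying TRPC4beta and mu-opioid receptor · Doses – single dose · Detection – Fluo4 calcium-dye fluorescence, kinetic read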
TRPC4 act: activators of mouse TRPC4 channel, primary screen, Fluo4 calcium, HEK293 TRPC4beta/mu-opioid cells | 0.49% of 310,000 active | Short transient receptor potential channel 4 (Mus musculus), Q9QUQ5 | Fluo4 calcium fluorescence; active compounds read high | B-score at 10 µM;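 active = B-score above 5 SD of library B-scores, and initial fluorescence ratio not above library mean plus 5 SD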;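 also: positive B-score marks a calcium rise read as TRPC4 activation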
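System: HEK293 cells stably co-expressing mouse TRPC4beta and mu-opioid receptor; Schedule: Fluo4 dye loading 45 min at room temperature, 110 s recording; Detection: Fluo4 fluorescence, kinetic; Evaluation: B-scored integrated calcium fluorescence ratio; Controls: buffer (low) and maximal DAMGO (high).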
Pemphigus Ab inh: inhibitors of pemphigus antibody binding to DSG3, primary screen, biochemical, bead-based, flow cytometry, scFv-GFP; binding (percent of control), % at 10 µM; Desmoglein-3 (Homo sapiens), P32926; AID 588358, 2011; 0.48% of 310,000 active; DSG3-coupled beads, scFv-anti-DSG3-GFP binding; active compounds read low;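 active = binding more than 3 SD below its plate's average and above zero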;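 also: hits lower antibody fragment binding to DSG3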
Target sequence (P32926 whole entry, looked up, the tested form may be a part): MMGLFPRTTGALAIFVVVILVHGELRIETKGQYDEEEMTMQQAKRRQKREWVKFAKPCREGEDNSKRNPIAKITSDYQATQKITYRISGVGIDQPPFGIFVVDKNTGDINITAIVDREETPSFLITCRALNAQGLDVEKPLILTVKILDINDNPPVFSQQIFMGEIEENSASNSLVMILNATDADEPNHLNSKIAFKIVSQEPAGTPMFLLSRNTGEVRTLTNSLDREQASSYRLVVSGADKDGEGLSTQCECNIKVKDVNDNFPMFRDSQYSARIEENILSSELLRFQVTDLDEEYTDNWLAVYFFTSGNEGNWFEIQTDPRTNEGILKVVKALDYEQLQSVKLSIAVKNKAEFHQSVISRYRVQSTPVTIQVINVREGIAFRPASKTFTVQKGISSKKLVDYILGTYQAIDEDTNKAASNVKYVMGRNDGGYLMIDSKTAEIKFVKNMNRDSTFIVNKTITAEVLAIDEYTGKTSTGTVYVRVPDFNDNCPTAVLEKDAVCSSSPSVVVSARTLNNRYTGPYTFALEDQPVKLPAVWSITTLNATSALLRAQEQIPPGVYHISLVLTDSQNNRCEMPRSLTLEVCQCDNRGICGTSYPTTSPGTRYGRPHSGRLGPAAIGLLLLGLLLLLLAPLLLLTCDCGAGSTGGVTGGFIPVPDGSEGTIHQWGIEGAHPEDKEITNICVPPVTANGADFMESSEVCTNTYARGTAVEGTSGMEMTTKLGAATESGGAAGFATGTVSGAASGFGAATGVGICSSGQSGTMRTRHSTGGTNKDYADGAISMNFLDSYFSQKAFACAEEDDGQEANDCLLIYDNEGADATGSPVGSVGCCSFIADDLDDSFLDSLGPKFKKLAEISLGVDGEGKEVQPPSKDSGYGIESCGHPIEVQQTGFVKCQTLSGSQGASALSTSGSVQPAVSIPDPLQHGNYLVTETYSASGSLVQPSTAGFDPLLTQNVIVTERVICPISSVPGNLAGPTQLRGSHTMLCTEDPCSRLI
TRPC6 act: mouse TRPC6 channel activators, primary screen, cell-based, HEK293, membrane potential dye. B-score at 10 µM. HEK293-TRPC6 membrane potential dye fluorescence; active compounds read high. Short transient receptor potential channel 6 (Mus musculus), Q61143. 0.13% of 310,000 active;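 active = B-score of the integrated fluorescence ratio above library mean plus 3 SD, and starting fluorescence ratio within library mean plus 5 SD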;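 also: higher score means more depolarization so channel activation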
TRPC6 inhibitor: mouse TRPC6 channel inhibitors, primary screen, cell-based, HEK293, membrane potential dye | Short transient receptor potential channel 6 (Mus musculus), Q61143 | ACh-evoked depolarization; active compounds read low | B-score at 10 µM | 1.1% of 310,000 active;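 active = B-score under library mean minus 3 SD, initial fluorescence not abnormally high, positive integrated signal ratio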;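 also: B-score derived from integrated fluorescence ratio over the kinetic read; more negative B-score means stronger inhibition of depolarization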
HEK293 MPD ctr: parental HEK293 membrane potential modulation, confirmation, counter-screen for TRPC6 modulator project, cell-based; shares compounds with TRPC6 inhibitor; membrane potential dye fluorescence; membrane potential signal change, % at 10 µM; 51% of 2,400 active;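 active = membrane potential signal moves up or down beyond 5 SD from buffer-only wells, on both duplicate plates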
HEK293 MPD ctr 2: second counter-screen for TRPC6 modulators: effect in parental HEK293 cells. shares compounds with TRPC6 inhibitor. membrane potential dye fluorescence; after compound, maximal acetylcholine stimulation. inhibition, % at 10 µM. 14% of 2,400 active;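 active = membrane potential signal drops by more than 5 SD from the mean control signal, in both duplicate plates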
TRPC4/MOR mod: TRPC4 modulation by TRPC6 hit compounds, confirmation, selectivity assay for TRPC6 modulator project, cell-based, HEK293 TRPC4/mu-opioid, membrane potential dye, mouse. shares compounds with TRPC6 inhibitor. membrane potential fluorescence. percent change from control (negative = decrease, positive = increase), % at 10 µM. 69% of 2,400 active. AID 488927, 2010;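 active = membrane potential signal moved up or down beyond 5 SD of buffer control wells, in both duplicate plates, actives on both sides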
TRPC4/MOR inh 2: second selectivity test of TRPC6 modulators against mouse TRPC4 | AID 488928 | 55% of 2,400 active | inhibition, % at 10 µM | shares compounds with TRPC6 inhibitor | HEK293 TRPC4/mu-opioid, membrane potential dye fluorescence; stimulated with maximal-effect DAMGO;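 active = drop in membrane potential signal beyond 5 SD of the control wells in both duplicate plates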;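 also: TRPC4 counter screen for TRPC6 hits run under conditions tuned for TRPC6 not TRPC4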
TRPC6 inh conf: mouse TRPC6 channel inhibitors, confirmation, HEK293 cells, membrane potential dye, duplicate. inhibition, % at 10 µM. 43% of 3,300 active. AID 488960, 2010. shares compounds with TRPC6 inhibitor. ACh-evoked depolarization;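 active = fluorescence ratio falls more than 5 SD below the full-stimulation control mean, in both duplicate runs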;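 also: integrated fluorescence ratio of peak minus minimum over baseline after agonist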
TRPC6 act conf: mouse TRPC6 channel activators, confirmation, HEK293 cells, membrane potential dye, duplicate | shares compounds with TRPC6 inhibitor | HEK293-TRPC6 membrane potential dye fluorescence, FDSS | activation, % at 10 µM | 11% of 2,800 active | AID 488961, 2010;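 active = ratio signal rise beyond 5 SD above unstimulated control wells' mean, seen in both duplicate runs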
A number is an active result; – = inactive; · = no result given; + = active, no number; ! = not active in a repeat. The list is not random: actives were taken first. Their share in the collection is about 2.5%.

SMILES	TRPC4 potent	TRPC4 inh	TRPC4 act	Pemphigus Ab inh	TRPC6 act	TRPC6 inhibitor	HEK293 MPD ctr	HEK293 MPD ctr 2	TRPC4/MOR mod	TRPC4/MOR inh 2	TRPC6 inh conf	TRPC6 act conf
O=C(c1ccc2c(=O)n3c(nc2c1)CCC3)N1CCN(S(=O)(=O)c2ccccc2Br)CC1	·	·	·	–	·	·	·	·	·	·	·	·
CCCN1CCC(=NNc2ccc(S(=O)(=O)N(CC)CC)cc2[N+](=O)[O-])CC1	–	–	–	–	–	-5.89	–	–	-11.0%	51.0%	46.5%	–
CCCCCNc1nc(NCCCO)c(C#N)c2c1CN(C)CC2	–	–	–	–	–	-5.59	-100.0%	–	-27.0%	–	–	–
C[n+]1c2n(c3ccccc31)N=C(c1ccccc1)CS2	–	–	–	–	–	-5.2!	-159%	–	-26%	50%	–	–
Cc1ccc(Cn2c(=N)c(C(=O)NCc3ccco3)cc3c(=O)n4ccccc4nc32)cc1	–	–	48	–	–	-5	–	–	-32%	38%	36%	–
O=C(Nc1ccc(N2CCCC2)cc1)c1ccc(Br)o1	–	–	–	–	–	–	·	·	·	·	·	·
COc1ccc(OC)c(Nc2nc(NCc3ccco3)c3ccccc3n2)c1	–	–	–	–	–	–	·	·	·	·	·	·
CSc1ccc2c(c1)N(CCC1CCCCN1C)c1ccccc1S2 (configuration not stated)	–	–	–	–	–	-6	–	59%	–	85%	67%	–
O=C1c2ccccc2S(=O)(=O)c2cc(-c3nn[nH]n3)ccc21	·	·	·	–	·	·	·	·	·	·	·	·
COc1ccc(OC2CCN(S(=O)(=O)c3ccc(F)cc3)CC2)cc1	–	–	–	–	–	–	·	·	·	·	·	·
CCOC(=O)C1=C(C)N=c2s/c(=C/c3ccc(OCC(=O)O)cc3)c(=O)n2C1c1ccc(OC)cc1OC (configuration not stated)	–	–	–	–	15.8	–	+	–	62.0%	–	–	131.5%
NCC(O)(c1ccc(Cl)cc1)c1ccc(Cl)cc1	–	–	–	–	–	-6.32	–	–	–	40.0%	–	–
COc1ccccc1/C=C/C(=O)NCC(=O)N/N=C/c1ccc(C)o1	–	–	–	–	–	–	·	·	·	·	·	·
CN(C(=O)Nc1ccc(C(C)(C)C)cc1)C1CCCCC1	–	–	–	–	–	–	·	·	·	·	·	·
CN(c1ccc(-c2csc(NC(=O)CCCc3nc4ccccc4c(=O)[nH]3)n2)cc1)S(C)(=O)=O	·	·	·	–	·	·	·	·	·	·	·	·
